Test results taken from ChEMBL document CHEMBL4229371, “Discovery of [1,2,4]triazolo[3,4-b][1,3,4]thiadiazole derivatives as novel, potent and selective c-Met kinase inhibitors: Synthesis, SAR study, and biological activity” (Eur J Med Chem, 2018).

Key:
[1] = biological target: Hepatocyte growth factor receptor (Homo sapiens, UniProt P08581); assay: Inhibition of GST-tagged human c-MET preincubated for 20 mins followed by [33P]-ATP addition and measured after 2 hrs by Hot-Spot kinase assay
EBC-1 [2] = assay: Antiproliferative activity against human EBC1 cells at 5 uM after 72 hrs by Cell Titer-Glo assay; format: functional
In short: (§1)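 Cell Titer-Glo viability assay. Exponentially growing cells were plated at 4000 per well in RPMI-1640 with 10% FPS and incubated 12 h at 37 °C in 5% CO2. Compound was then added at the indicated final concentrations and cells were held 72 h at 37 °C in 5% CO2. CTG reagent was applied for 10 min at room temperature. Inhibition % = (1 − Vsample/Vvehicle control) × 100.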

MKN-45 [3] = assay: Antiproliferative activity against human MKN45 cells at 5 uM after 72 hrs by Cell Titer-Glo assay; format: functional; in short: as §1
SNU-5 = assay: Antiproliferative activity against human SNU5 cells at 5 uM after 72 hrs by Cell Titer-Glo assay; format: functional; in short: as §1
MKN-45 [4] = assay: Antiproliferative activity against human MKN45 cells at 1 uM after 72 hrs by Cell Titer-Glo assay; format: functional; in short: as §1
EBC-1 [5] = assay: Antiproliferative activity against human EBC1 cells after 72 hrs by Cell Titer-Glo assay; format: functional, cell-based; conditions: EBC-1, 72 h; in short: as §1
EBC-1 [6] = assay: Antiproliferative activity against human EBC1 cells at 1 uM after 72 hrs by Cell Titer-Glo assay; format: functional; in short: as §1

Chain of Hepatocyte growth factor receptor (P08581 whole entry): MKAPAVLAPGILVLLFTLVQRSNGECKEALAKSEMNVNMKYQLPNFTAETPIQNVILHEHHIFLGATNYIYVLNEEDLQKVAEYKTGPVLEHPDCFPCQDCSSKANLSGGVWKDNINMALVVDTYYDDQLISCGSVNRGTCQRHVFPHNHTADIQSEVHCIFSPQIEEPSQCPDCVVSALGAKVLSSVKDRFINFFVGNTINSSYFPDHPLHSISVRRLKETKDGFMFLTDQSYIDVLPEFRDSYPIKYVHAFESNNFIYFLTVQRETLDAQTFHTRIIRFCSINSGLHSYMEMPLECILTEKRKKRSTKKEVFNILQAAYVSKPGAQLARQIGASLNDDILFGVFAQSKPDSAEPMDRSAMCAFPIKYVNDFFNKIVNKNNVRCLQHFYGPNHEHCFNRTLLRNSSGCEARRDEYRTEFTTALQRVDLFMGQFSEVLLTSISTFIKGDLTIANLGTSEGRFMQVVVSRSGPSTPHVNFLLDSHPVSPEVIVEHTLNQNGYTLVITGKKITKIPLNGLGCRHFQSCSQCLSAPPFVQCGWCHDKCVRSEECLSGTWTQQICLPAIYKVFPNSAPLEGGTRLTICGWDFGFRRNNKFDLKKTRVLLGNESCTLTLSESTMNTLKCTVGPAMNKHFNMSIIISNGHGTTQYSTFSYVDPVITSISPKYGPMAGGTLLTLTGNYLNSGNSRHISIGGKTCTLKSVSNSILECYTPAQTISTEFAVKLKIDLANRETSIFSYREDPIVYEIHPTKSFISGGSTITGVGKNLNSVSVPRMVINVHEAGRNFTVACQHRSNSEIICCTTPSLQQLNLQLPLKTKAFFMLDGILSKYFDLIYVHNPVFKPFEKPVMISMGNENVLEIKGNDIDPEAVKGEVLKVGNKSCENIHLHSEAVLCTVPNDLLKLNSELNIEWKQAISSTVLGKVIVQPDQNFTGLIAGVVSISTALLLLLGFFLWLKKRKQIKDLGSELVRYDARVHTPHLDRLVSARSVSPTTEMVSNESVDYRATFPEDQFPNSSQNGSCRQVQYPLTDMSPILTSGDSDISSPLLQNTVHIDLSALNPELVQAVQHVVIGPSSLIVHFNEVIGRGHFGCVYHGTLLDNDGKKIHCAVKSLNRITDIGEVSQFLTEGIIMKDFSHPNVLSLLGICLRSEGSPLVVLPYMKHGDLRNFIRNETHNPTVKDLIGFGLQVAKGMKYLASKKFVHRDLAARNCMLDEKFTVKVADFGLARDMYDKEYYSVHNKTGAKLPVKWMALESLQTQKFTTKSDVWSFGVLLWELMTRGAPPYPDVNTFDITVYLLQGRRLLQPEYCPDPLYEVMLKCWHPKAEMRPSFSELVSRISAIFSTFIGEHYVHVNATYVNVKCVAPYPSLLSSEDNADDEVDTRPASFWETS

Row | Structure (SMILES) | IC50 [1] [nM] | Activity (EBC-1 [2]) [%] | Activity (MKN-45 [3]) [%] | Activity (SNU-5) [%] | Activity (MKN-45 [4]) [%] | IC50 (EBC-1 [5]) [nM] | Activity (EBC-1 [6]) [%]
1 | Cn1cc(-c2nn3c(Cc4ccc(OCCN5CCOCC5)cc4)nnc3s2)cn1 | > 10000 |  |  |  |  |  | 
2 | COc1ccc2c(OCc3nnc4sc(-c5cc6cc(F)ccc6[nH]5)nn34)ccnc2c1 |  | 42.3 | 47.7 | 54.4 |  |  | 
3 | COc1ccc2c(OCc3nnc4sc(-c5ccncc5)nn34)ccnc2c1 |  | 83.7 | 73 | 65.7 | 73.8 | 289 | 91.6
4 | COc1ccc2c(OCc3nnc4sc(-c5cc[nH]c5)nn34)ccnc2c1 |  | 85.9 | 70.5 | 71.5 | 71.1 | 353 | 90.6
5 | CN(C)C(=O)COc1ccc(Cc2nnc3sc(-c4cnn(C)c4)nn23)cc1 | > 10000 |  |  |  |  |  | 
6 | O=C(Oc1ccc(Cc2nnc3sc(-c4cc5ccccc5[nH]4)nn23)cc1)c1cc2ccccc2[nH]1 | > 10000 |  |  |  |  |  | 
7 | COc1ccc2c(OCc3nnc4sc(-c5cc6ccccc6n5C)nn34)ccnc2c1 |  | 87 | 74.1 | 67.7 | 60.8 | 313 | 91.6
8 | COc1ccc(-c2nn3c(COc4ccnc5cc(OC)ccc45)nnc3s2)cc1 |  | 85.2 | 72 | 74.5 | 76.4 | 161 | 89.1
9 | COc1ccc2c(OCc3nnc4sc(-c5ccc[nH]5)nn34)ccnc2c1 |  | 83.7 | 76.8 | 72.4 | 79.3 | 149 | 80.5
10 | COCCn1ccc(-c2nn3c(COc4ccnc5cc(OC)ccc45)nnc3s2)c1 |  | 78.6 | 73 | 46.1 | 71.1 | 327 | 89
11 | Cn1cc(C(=O)Oc2ccc(Cc3nnc4sc(-c5cnn(C)c5)nn34)cc2)cn1 | > 10000 |  |  |  |  |  | 
12 | COc1ccc(Cc2nnc3sc(-c4cc5ccccc5[nH]4)nn23)cc1 | 79.3 | 87.3 | 76.3 | 70.2 | 78.1 | 107 | 86.5
